Sampled rows, rich in hits. Any-hit rate of the full collection: about 1%.
T cell HTS – T cell immune modulation candidate; 2C CD8+ T cell-vesicle binding, flow cytometry; stronger effect = lower value; response (vesicle binding), % at 7 µM; 0.068% of 330,000 active;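 active means response, share of CD8 T cells binding vesicles, and their 90th percentile fluorescence all below set limits, cut at about 80% in these data, passing the limit was not always enough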;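 further: values below 100% mean blocked vesicle binding to the CD8+ T cells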
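material = purified 2C TCR transgenic mouse naive CD8+ T cells | controls = Unloaded micro-vesicles (low), QL9 vesicles with 0.7% DMSO (high) | detection = cytometric PE anti-B7-1 and Alexa647 anti-CD8 signals after 1% paraformaldehyde fixation | incubation = binding step 1.5 h, 37 °C, antibody labelling 20 min, ice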
Beta2AR agonist – human beta-2 adrenergic receptor agonism by FAP; P07550; Am2.2-beta2AR cells, FAP receptor internalization, flow cytometry; response, % (concentration not given with the values); 0.43% of 340,000 active;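 active means response above a set limit, near 3 SD of response in nonfluorescent compounds, cut at about 42% in these data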
Target sequence (P07550 whole entry, looked up): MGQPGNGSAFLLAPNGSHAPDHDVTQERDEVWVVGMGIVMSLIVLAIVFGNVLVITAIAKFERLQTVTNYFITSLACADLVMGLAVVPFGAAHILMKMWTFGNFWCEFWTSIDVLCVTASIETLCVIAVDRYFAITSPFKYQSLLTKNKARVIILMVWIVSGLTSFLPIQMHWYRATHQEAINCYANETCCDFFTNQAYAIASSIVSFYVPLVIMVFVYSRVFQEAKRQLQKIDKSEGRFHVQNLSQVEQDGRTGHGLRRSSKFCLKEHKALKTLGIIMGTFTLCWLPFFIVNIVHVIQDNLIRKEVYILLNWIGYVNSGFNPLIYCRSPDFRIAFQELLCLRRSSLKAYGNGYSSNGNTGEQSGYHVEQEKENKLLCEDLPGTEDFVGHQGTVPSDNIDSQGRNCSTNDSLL
XBP1 UPR activ – activators of adaptive arm of unfolded protein response (XBP1) | CHO-XBP1 luciferase reporter, IRE1-XBP1 UPR activation, luminescence; percent of tunicamycin response, DMSO as zero | activation, % at 20 µM | 0.33% of 330,000 active;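 active means versus positive control, 20 µM dose yields 30% or more activation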;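 further: 100% = tunicamycin at 10 µg/mL and 0% = DMSO only wells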
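Material: CHO cell line with stable XBP1 luciferase reporter; schedule: 16-18 h cell attachment at 37 °C, then 6 h compound exposure; signal: glow luminescence from Steady-Glo reagent; medium: serum-containing F12 medium, 10% FBS; benchmarks: tunicamycin 10 µg/mL and vehicle-only wells; read-out: percent activation relative to tunicamycin reference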
CHOP UPR activ – apoptotic UPR (CHOP) activation | CHO-CHOP luciferase reporter, luminescence; percent of tunicamycin response over DMSO baseline | activation, % at 10 µM | 0.34% of 330,000 active | AID 449763;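 active means at 10 µM dose, activation of 40% or more, normalized to positive control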;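 further: 100% = tunicamycin at 10 µg/mL and 0% = DMSO alone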
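Dosing – one dose, 10 µM in 0.5% DMSO · System – CHO-CHOP cells, stable luciferase reporter of PERK-eIF2a-CHOP signalling · Input – 500 cells/well · Control set – tunicamycin 10 µg/mL final as positive, DMSO-only wells as negative · Timing – 6 h compound treatment, 37 °C · Measure – % activation vs tunicamycin · Technique – luminescence read with Steady-Glo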
CHOP UPR conf – confirmation of apoptotic unfolded protein response (CHOP) activators; 64% of 1,000 active; shares compounds with CHOP UPR activ; activation, % at 10 µM; CHO-CHOP cells, CHOP-luciferase reporter luminescence; percent of tunicamycin response, DMSO as zero; AID 463112; in the data active means activation above about 33%;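 further: 0% = DMSO wells and 100% = tunicamycin 10 µg/mL wells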
The depositor's hits bear a star; i = inactive; nt = no result given.

SMILES	T cell HTS	Beta2AR agonist	XBP1 UPR activ	CHOP UPR activ	CHOP UPR conf
CSCCC(NC(=O)c1ccccc1)C(=O)NCCCSc1ccccc1 (stereo unspecified)	944	2	-4	-1	nt
Cc1cc(SCC(=O)N/N=C/c2ccc(O)c(O)c2)nc2ccccc12	158	9	59*	108*	42*
O=C(NCc1cccnc1)/C(=C\c1ccc(-c2ccc(Br)cc2)o1)S(=O)(=O)c1ccccc1	100	35	-5	83*	52*
O=c1/c(=C\c2ccc(O)cc2)sc2nc(-c3ccccc3)c(-c3ccccc3)n12	182	-1	0	3	nt
c1ccc(CCNc2nc(-c3ccccn3)nc3ccccc23)cc1	418	1	14	44*	30
CCOC(=O)C(=Cc1ccc(-n2cncn2)cc1)C(=O)OCC	i	5	-3	119*	93*
O=C(/C=C/c1ccc(-c2ccccc2)o1)c1ccccc1	335	3	16	93*	7
Cc1cc(C)nc(NC(=O)/C=C/c2ccccc2Cl)n1	371	-7	3	5	nt
C/C(=N\NC(=O)c1cc(Br)ccc1O)c1ccccn1	383	9	3	213*	223*
CSCCC(NC(=O)COc1ccccc1)C(=O)O (stereo unspecified)	248	0	1	0	nt
O=C(/C(=C/c1ccc(Cl)cc1)c1nc2ccccc2[nH]1)c1ccccc1	312	40	0	211*	158*
CC(C)Cc1nc2oc3c(NCCCN4CCOCC4)ncnc3c2c2c1CCC2	301	8	6	5	nt
COC(=O)c1ccccc1NC(=O)c1cc(-c2ccco2)on1	289	27	0	2	nt
Cc1ccc(C(=O)/C=C/C(=O)c2ccc(C)cc2)cc1	394	29	-7	139*	370*
Cc1ccc2c(c1)N(CC(=O)NCc1cccnc1)C(=O)CO2	556	2	-1	1	nt
CC(C)C1C(C#N)=C(N)Oc2n[nH]c(-c3ccccc3)c21 (stereo unspecified)	163	-2	-1	-4	nt
S=C(Nc1ccccn1)c1ccccn1	12*	-9	16	165*	126*
COc1ccc(NC(=O)CSc2nc(O)c(Cc3ccccc3)c(=O)[nH]2)cc1	940	-3	-2	0	nt
CCOC(=O)C1=C(CN2CCSCC2)NC(=O)NC1c1ccc2c(c1)OCO2 (stereo unspecified)	133	-11	3	1	nt
CC(C)(C)C(=O)N1CCN(c2ccc(NC(=O)c3ccc([N+](=O)[O-])o3)cc2)CC1	319	24	2	59*	87*
COc1cc(C2NC(=O)NC(c3ccccc3)=C2C(C)=O)ccc1OCC#N (stereo unspecified)	280	5	0	0	nt
Oc1c(Cl)cc(CN2CCCCC2)c2cccnc12	47	10	27	84*	74*
O=C1c2cccc3c([N+](=O)[O-])ccc(c23)C(=O)N1CCc1ccccn1	394	0	9	58*	24
CCOC(=O)C1=C(C)N=c2s/c(=C\c3ccc(O)c([N+](=O)[O-])c3)c(=O)n2C1c1ccccc1OC (stereo unspecified)	445	7	-1	2	nt
COc1ccc(/C=C/C(=O)C(C(N)=O)=C2SCCS2)cc1	183	6	-1	6	nt
SMILES	T cell HTS	Beta2AR agonist	XBP1 UPR activ	CHOP UPR activ	CHOP UPR conf
O=C(CNC(=S)N(CCCN1CCOCC1)Cc1cccs1)NC1CC1	220	-1	-2	3	nt
CC1(C)Cc2c(c(N3CCOCC3)nc3sc(C(=O)Nc4ccccc4)c(N)c23)CO1	229	-5	4	28	nt
O=C(NCc1cccnc1)/C(=C/c1ccc(-c2ccc(Cl)cc2)o1)S(=O)(=O)c1ccccc1	262	108*	-5	136*	91*
Cc1ccc(CNC(=O)c2ccc([N+](=O)[O-])o2)cc1	235	3	-1	-2	nt
C/C(=N\NC(=O)c1cccc2ccccc12)c1ccccn1	nt	10	1	332*	339*
COc1ccccc1-c1cc(C(F)(F)F)nc(S(C)(=O)=O)n1	378	58*	-5	136*	266*
CCCN(CCC)c1nc(N)nc(-c2cc(Cl)ccc2OC)n1	157	3	-3	0	nt
C/C(=N\NC(=O)c1ccc(Cl)c(Cl)c1)c1ccccn1	226	0	4	367*	322*
O=S(=O)(Nc1cccc2cccnc12)c1ccc(S(=O)(=O)N2CCCC2)cc1	172	29	-7	134*	99*
c1ccc(CN2CCN(c3nc(-c4ccccn4)nc4ccccc34)CC2)cc1	379	-4	13	82*	4
CC1=C(C(N)=O)C(c2ccccc2F)NC(=O)N1 (stereo unspecified)	224	3	0	-1	nt
CC1=NOC(=O)/C1=C\c1ccc(-c2cccc(Cl)c2)o1	176	101*	7	115*	190*
Cc1ccc(/C=C/C(=O)NC2CCCCCCC2)o1	376	6	4	125*	3
C#CCOCCOCCOCCNc1nc(N2CCN(C(=O)CCCCCCCCCCNC(=O)[C@H](CCC(=O)O)n3cc(CCCCCN)nn3)CC2)nc(N2CCN(C(=O)CCCCCCCCCCNC(=O)[C@@H]([C@H](C)O)n3cc(C)nn3)CC2)n1	439	25	2	4	nt
O=c1cc(-c2ccccc2)oc2ccc(Cl)cc12	nt	-7	nt	nt	nt
Cc1ccc(/C=C/C(=O)c2ccc([N+](=O)[O-])o2)cc1	200	nt	-4	189*	135*
CCCCC1CCC(C(=O)N(CCCC)c2c(N)n(CCCC)c(=O)[nH]c2=O)CC1 (stereo unspecified)	358	-3	13	115*	35*
Cc1ccc(C(=O)/C=C/c2ccc(-c3ccccc3[N+](=O)[O-])o2)cc1	219	5	0	2	nt
CCOC(=O)C1=C(N)Oc2cc(O)ccc2C1c1ccc(C)cc1 (stereo unspecified)	289	23	-1	1	nt
CC1CC2(NC(=O)NC2=O)C(C)CN1C (stereo unspecified)	324	0	8	-1	nt
CC1=C(/C=C/C(C)=C/C=C/C(C)=C\C(=O)O)C(C)(C)CCC1	721	4	-6	4	nt
O=C(CCl)N=c1sccn1Cc1ccccc1Cl	330	25	1	24	nt
COC(=O)CCC(=O)c1oc2ccccc2c1NC(=O)CCCN1C(=O)c2ccccc2C1=O	294	2	-4	-3	nt
COc1ccccc1-c1cc(C(F)(F)F)nc(S(=O)(=O)CCCC(=O)NCc2ccc(F)cc2)n1	625	37	-1	124*	271*
C[C@H](NC(=O)c1nc[nH]c1C(=O)NCc1ccc(CNC(=O)OC(C)(C)C)cc1)c1ccccc1	930	0	-1	2	nt
O=c1c(Cc2c(F)cccc2Cl)c(O)ccn1Cc1ccc2c(c1)OCO2	227	2	-4	0	nt
COc1ccc2c(c1)/C(=N/N1C(=O)c3ccccc3C1=O)C(=O)N2	219	nt	1	0	nt
O=C(Nc1ccc(Cl)c(C(F)(F)F)c1)NC1CC2CCCC(C1)N2Cc1ccccc1 (stereo unspecified)	380	nt	10	4	nt
O=C(/C=C/c1ccc(Cl)cc1)c1ccc([N+](=O)[O-])o1	148	19	-6	69*	22
COc1ccc(NC(=O)Cc2ccc(Cl)c(Cl)c2)cn1	312	1	1	0	nt

Screens from PubChem BioAssay.
